Published values from different studies.

`Cc1sc2c(c1C)C(c1ccc(Cl)cc1)=N[C@@H](CC(N)=O)c1nnc(C)n1-2` gave an IC50 of 0.109 µM (MP46; cell growth or viability; ATP luminescence; 72 h).
`O=C1CCP(=[Se])(c2ccccc2)CC1` gave an IC50 of over 100 µM (SW-620; cell growth or viability; MTT; 72 h).
`COc1ccc2c(c1OC)CN1CCc3cc4c(cc3[C@@H]1C2)OCO4` gave an IC50 of 2.69 µM (HepaRG; reactive oxygen species; inhibitor; 16 h).
`O=C(NCc1ccc(O)cc1)c1cn(Cc2ccc(F)cc2)c2ccc(Oc3ccccc3)cc2c1=O` gave an IC50 of 78.5 µM (MCF7; cell growth or viability; MTT; 48 h).
For `N.N.[Cl][Pt][Cl]`, the IC50 was 2 µM (MCF7; cell growth or viability; MTT; 48 h).
For `S=P1(c2ccccc2)CCCCC1`, the IC50 was over 100 µM (SW-620; cell growth or viability; MTT; 72 h).
For `CC(C)[C@H](NC(=O)[C@H](Cc1c[nH]c2ccccc12)NC(=O)[C@H](Cc1c[nH]cn1)NC(=O)[C@H](CCCNC(=N)N)NC(=O)[C@H](CCCNC(=N)N)NC(=O)[C@H](Cc1c[nH]c2ccccc12)NC(=O)[C@H](Cc1c[nH]c2ccccc12)NC(=O)[C@H](Cc1c[nH]cn1)NC(=O)[C@H](Cc1c[nH]c2ccccc12)NC(=O)[C@H](CCCNC(=N)N)NC(=O)[C@@H](N)CCCCN)C(=O)N[C@H](C(=O)N[C@@H](Cc1c[nH]c2ccccc12)C(N)=O)C(C)C`, the IC50 was 103 µM (THP-1; cell growth or viability; MTT).
`O=C(NCc1ccc(F)cc1)c1cn(Cc2ccc(C(F)(F)F)cc2)c2ccc(Oc3ccccc3)cc2c1=O` gave an IC50 of 8.32 µM (MCF7; cell growth or viability; MTT; 24 h).
For `CC[C@H](C)[C@H](NC(=O)[C@H](CCCCN)NC(=O)[C@H](CCCCN)NC(=O)[C@H](CC(C)C)NC(=O)[C@H](CCCCN)NC(=O)[C@H](CCCCN)NC(=O)[C@H](Cc1ccccc1)NC(=O)[C@H](Cc1ccccc1)NC(=O)[C@H](CCCNC(=N)N)NC(=O)[C@H](CCCNC(=N)N)NC(=O)[C@@H](NC(=O)[C@H](CCCCN)NC(=O)[C@H](CCCNC(=N)N)NC(=O)[C@@H](NC(=O)[C@@H](N)Cc1ccc(O)cc1)[C@@H](C)CC)[C@@H](C)CC)C(=O)N[C@@H](CC(C)C)C(=O)N[C@@H](CCCCN)C(=O)N[C@@H](CCCCN)C(N)=O`, the IC50 was 5.2 µM (THP-1; cell growth or viability; resazurin).
`CC[C@@]1(O)C(=O)OCc2c1cc1n(c2=O)Cc2cc3ccccc3nc2-1` has an IC50 of 0.21 µM (MP46; cell growth or viability; ATP luminescence; 72 h).
`N.N.[Cl][Pt][Cl]` has an IC50 of 6.7 µM (SW-620; cell growth or viability; MTT; 72 h).
`O=C(NCc1ccccc1)c1cn(Cc2ccc(C(F)(F)F)cc2)c2ccc(Oc3ccccc3)cc2c1=O` gave an IC50 of under 12 µM (MCF7; cell growth or viability; MTT).
